According to ChEMBL document CHEMBL1152591, “Design, synthesis and structure-activity relationship of 2-(3',4',5'-trimethoxybenzoyl)-benzo[b]furan derivatives as a novel class of inhibitors of tubulin polymerization” (Bioorg Med Chem, 2009):

Key:
HeLa = experiment: Cytotoxicity against human HeLa cells after 2 days; assay type: functional, cell-based; settings: 48 h
L1210 = experiment: Cytotoxicity against mouse L1210 cells after 2 days; assay type: functional, cell-based; settings: L1210, 48 h
How it was run: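 Cells were incubated with the compounds at 37 °C for two days, then counted on a Coulter counter. IC50 is the concentration that inhibits cell proliferation by 50%.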

[1] = Cytotoxicity against human Molt4/C8 cells after 2 days; settings: MOLT-4, 48 h
FM3A = experiment: Cytotoxicity against mouse FM3A0 cells after 2 days; assay type: functional, cell-based; settings: 48 h
CCRF-CEM = experiment: Cytotoxicity against human CEM cells after 2 days; assay type: functional, cell-based; settings: 48 h
K562 [2] = experiment: Cell cycle arrest in human K562 cells assessed as accumulation at sub-G0/G1 phase at 1.62 µM after 24 hrs by flow cytometry
[3] = Inhibition of bovine tubulin polymerization; design: species or system Bos taurus
How it was run: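 Purified bovine brain tubulin (10 μM) in glutamate buffer was preincubated with varying compound concentrations at 30 °C, then cooled to 0 °C. GTP was added and the mixture warmed to 30 °C in a recording spectrophotometer. Assembly was followed by turbidity.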

K562 [4] = experiment: Cell cycle arrest in human K562 cells assessed as accumulation at G2 phase at 1.62 µM after 24 hrs by flow cytometry
K562 [5] = experiment: Cell cycle arrest in human K562 cells assessed as accumulation at S phase at 1.62 µM after 24 hrs by flow cytometry
K562 [6] = experiment: Cell cycle arrest in human K562 cells assessed as accumulation at G1 phase at 1.62 µM after 24 hrs by flow cytometry
Bos taurus = species: Bos taurus; experiment: Displacement of [3H]colchicine from bovine tubulin at 5 uM
How it was run: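 Reaction mixtures held 1 μM bovine brain tubulin, 5 μM [3H]colchicine and 5 μM test compound. Inhibition of radiolabelled colchicine binding to tubulin is expressed as percent inhibition.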

K562 [7] = experiment: Cell cycle arrest in human K562 cells assessed as accumulation at G1 phase at 420 nM after 24 hrs by flow cytometry; assay type: functional
K562 [8] = experiment: Cell cycle arrest in human K562 cells assessed as accumulation at G2 phase at 420 nM after 24 hrs by flow cytometry; assay type: functional
K562 [9] = experiment: Cell cycle arrest in human K562 cells assessed as accumulation at sub-G0/G1 phase at 420 nM after 24 hrs by flow cytometry; assay type: functional
K562 [10] = experiment: Cell cycle arrest in human K562 cells assessed as accumulation at S phase at 420 nM after 24 hrs by flow cytometry; assay type: functional
K562 [11] = experiment: Cell cycle arrest in human K562 cells assessed as accumulation at sub-G0/G1 phase at 980 nM after 24 hrs by flow cytometry; assay type: functional
How it was run: (§1)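 K562 leukaemia cells were cultured for 24 h with compound at one fixed concentration. DNA content per cell was measured by the standard propidium iodide procedure and flow cytometry. Proportions of cells in the sub-G0–G1 (apoptotic), G0–G1, S and G2–M peaks were compared with an untreated control.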

K562 [12] = experiment: Cell cycle arrest in human K562 cells assessed as accumulation at S phase at 980 nM after 24 hrs by flow cytometry; assay type: functional; how it was run: as §1
K562 [13] = experiment: Cell cycle arrest in human K562 cells assessed as accumulation at G2 phase at 980 nM after 24 hrs by flow cytometry; assay type: functional; how it was run: as §1
K562 [14] = experiment: Cell cycle arrest in human K562 cells assessed as accumulation at G1 phase at 980 nM after 24 hrs by flow cytometry; assay type: functional; how it was run: as §1
K562 [15] = experiment: Cell cycle arrest in human K562 cells assessed as accumulation at sub-G0/G1 phase at 480 nM after 24 hrs by flow cytometry; assay type: functional
K562 [16] = experiment: Cell cycle arrest in human K562 cells assessed as accumulation at S phase at 480 nM after 24 hrs by flow cytometry; assay type: functional
K562 [17] = experiment: Cell cycle arrest in human K562 cells assessed as accumulation at G2 phase at 480 nM after 24 hrs by flow cytometry; assay type: functional
K562 [18] = experiment: Cell cycle arrest in human K562 cells assessed as accumulation at G1 phase at 480 nM after 24 hrs by flow cytometry; assay type: functional

Compound | IC50 (HeLa) | IC50 (L1210) | IC50 [1] | IC50 (FM3A) | IC50 (CCRF-CEM) | other results
COc1cc(C(=O)c2cc3cc(Br)ccc3o2)cc(OC)c1OC | > 10000 nM | > 10000 nM | > 10000 nM | > 10000 nM | > 10000 nM | 
COc1ccc2c(N)c(C(=O)c3cc(OC)c(OC)c(OC)c3)oc2c1 |  |  | 140 nM |  |  | 
COc1ccc2oc(C(=O)c3cc(OC)c(OC)c(OC)c3)cc2c1 | > 10000 nM | > 10000 nM | 9400 nM | > 10000 nM | > 10000 nM | 
COc1cc(C(=O)c2cc3cccc(OC)c3o2)cc(OC)c1OC | > 10000 nM | > 10000 nM | 7800 nM | > 10000 nM | > 10000 nM | 
COc1ccc2cc(C(=S)c3cc(OC)c(OC)c(OC)c3)oc2c1 | 100 nM | 180 nM | 100 nM | 320 nM | 220 nM | 
COc1cc(C(=O)c2oc3cc(F)ccc3c2C)cc(OC)c1OC |  | 3500 nM | 2100 nM | 3700 nM | 2700 nM | Activity (K562 [2]): 44.32%; IC50 [3]: 6900 nM; Activity (K562 [4]): 47.46%; Activity (K562 [5]): 44.32%; Activity (K562 [6]): 8.23%
COc1ccc2cc(C(=O)c3cc(OC)c(OC)c(OC)c3)oc2c1 | 110 nM | 90 nM | 59 nM | 100 nM | 70 nM | Activity (Bos taurus): 79%; IC50 [3]: 700 nM; Activity (K562 [7]): 1.83%; Activity (K562 [8]): 59.11%; Activity (K562 [9]): 16.36%; Activity (K562 [10]): 39.06%
COc1cc(C(=O)c2cc3c(OC)cccc3o2)cc(OC)c1OC | 410 nM | 410 nM | 360 nM | 550 nM | 870 nM | Activity (K562 [11]): 20.71%; Activity (Bos taurus): 76%; IC50 [3]: 1100 nM; Activity (K562 [12]): 37.4%; Activity (K562 [13]): 58.46%; Activity (K562 [14]): 4.14%
COc1cc(C(=O)c2cc3cc(Cl)ccc3o2)cc(OC)c1OC | > 10000 nM | > 10000 nM | > 10000 nM | > 10000 nM | > 10000 nM | 
COc1ccc2cc(C(O)c3cc(OC)c(OC)c(OC)c3)oc2c1 (centres undefined) | > 10000 nM | > 10000 nM | 3000 nM | 7010 nM | > 10000 nM | 
COc1ccc(/C=C\c2cc(OC)c(OC)c(OC)c2)cc1O |  |  |  |  |  | Activity (Bos taurus): 99%
COc1cc(C(=O)c2oc3c(OC)cccc3c2C)cc(OC)c1OC | 530 nM | 1700 nM | 400 nM | 1700 nM | 2400 nM | 
COc1ccc2c3c(oc2c1)C(=O)c1cc(OC)c(OC)c(OC)c1-3 | > 10000 nM | > 10000 nM | > 10000 nM | > 10000 nM | > 10000 nM | 
COc1cc2cc(C(=O)c3cc(OC)c(OC)c(OC)c3)oc2cc1OC | 570 nM | 1800 nM | 770 nM | 1200 nM | 1900 nM | 
COc1cc(C(=O)c2oc3ccc(O)cc3c2C)cc(OC)c1OC | 290 nM | 800 nM | 240 nM | 430 nM | 430 nM | Activity (Bos taurus): 69%; Activity (K562 [15]): 22.13%; IC50 [3]: 1100 nM; Activity (K562 [16]): 33.83%; Activity (K562 [17]): 47.38%; Activity (K562 [18]): 18.79%
